Assay [1] has as its target T1, Huntingtin (Homo sapiens, UniProt P42858). The experiment in a line: Inhibition of Huntingtin protein aggregation by cell based assay. The method, boiled down: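 Stable transfectants express mutant huntingtin fused to mCFP from a tet-regulatable gene. Cells are seeded in 96-well format and treated with compound for 72 h. Controls are 2 μg/mL doxycycline and 0.1% DMSO (no dox). Aggregation is scored as the presence and magnitude of fluorescent intracellular inclusions (% cells with aggregates, aggregates per cell), and an IC50 is derived.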

For assay [2], the target named is T1, Huntingtin. The experiment in a line: Inhibition of Huntingtin protein aggregation by yeast based assay.

T1 sequence (P42858 whole entry, the tested form may be a part): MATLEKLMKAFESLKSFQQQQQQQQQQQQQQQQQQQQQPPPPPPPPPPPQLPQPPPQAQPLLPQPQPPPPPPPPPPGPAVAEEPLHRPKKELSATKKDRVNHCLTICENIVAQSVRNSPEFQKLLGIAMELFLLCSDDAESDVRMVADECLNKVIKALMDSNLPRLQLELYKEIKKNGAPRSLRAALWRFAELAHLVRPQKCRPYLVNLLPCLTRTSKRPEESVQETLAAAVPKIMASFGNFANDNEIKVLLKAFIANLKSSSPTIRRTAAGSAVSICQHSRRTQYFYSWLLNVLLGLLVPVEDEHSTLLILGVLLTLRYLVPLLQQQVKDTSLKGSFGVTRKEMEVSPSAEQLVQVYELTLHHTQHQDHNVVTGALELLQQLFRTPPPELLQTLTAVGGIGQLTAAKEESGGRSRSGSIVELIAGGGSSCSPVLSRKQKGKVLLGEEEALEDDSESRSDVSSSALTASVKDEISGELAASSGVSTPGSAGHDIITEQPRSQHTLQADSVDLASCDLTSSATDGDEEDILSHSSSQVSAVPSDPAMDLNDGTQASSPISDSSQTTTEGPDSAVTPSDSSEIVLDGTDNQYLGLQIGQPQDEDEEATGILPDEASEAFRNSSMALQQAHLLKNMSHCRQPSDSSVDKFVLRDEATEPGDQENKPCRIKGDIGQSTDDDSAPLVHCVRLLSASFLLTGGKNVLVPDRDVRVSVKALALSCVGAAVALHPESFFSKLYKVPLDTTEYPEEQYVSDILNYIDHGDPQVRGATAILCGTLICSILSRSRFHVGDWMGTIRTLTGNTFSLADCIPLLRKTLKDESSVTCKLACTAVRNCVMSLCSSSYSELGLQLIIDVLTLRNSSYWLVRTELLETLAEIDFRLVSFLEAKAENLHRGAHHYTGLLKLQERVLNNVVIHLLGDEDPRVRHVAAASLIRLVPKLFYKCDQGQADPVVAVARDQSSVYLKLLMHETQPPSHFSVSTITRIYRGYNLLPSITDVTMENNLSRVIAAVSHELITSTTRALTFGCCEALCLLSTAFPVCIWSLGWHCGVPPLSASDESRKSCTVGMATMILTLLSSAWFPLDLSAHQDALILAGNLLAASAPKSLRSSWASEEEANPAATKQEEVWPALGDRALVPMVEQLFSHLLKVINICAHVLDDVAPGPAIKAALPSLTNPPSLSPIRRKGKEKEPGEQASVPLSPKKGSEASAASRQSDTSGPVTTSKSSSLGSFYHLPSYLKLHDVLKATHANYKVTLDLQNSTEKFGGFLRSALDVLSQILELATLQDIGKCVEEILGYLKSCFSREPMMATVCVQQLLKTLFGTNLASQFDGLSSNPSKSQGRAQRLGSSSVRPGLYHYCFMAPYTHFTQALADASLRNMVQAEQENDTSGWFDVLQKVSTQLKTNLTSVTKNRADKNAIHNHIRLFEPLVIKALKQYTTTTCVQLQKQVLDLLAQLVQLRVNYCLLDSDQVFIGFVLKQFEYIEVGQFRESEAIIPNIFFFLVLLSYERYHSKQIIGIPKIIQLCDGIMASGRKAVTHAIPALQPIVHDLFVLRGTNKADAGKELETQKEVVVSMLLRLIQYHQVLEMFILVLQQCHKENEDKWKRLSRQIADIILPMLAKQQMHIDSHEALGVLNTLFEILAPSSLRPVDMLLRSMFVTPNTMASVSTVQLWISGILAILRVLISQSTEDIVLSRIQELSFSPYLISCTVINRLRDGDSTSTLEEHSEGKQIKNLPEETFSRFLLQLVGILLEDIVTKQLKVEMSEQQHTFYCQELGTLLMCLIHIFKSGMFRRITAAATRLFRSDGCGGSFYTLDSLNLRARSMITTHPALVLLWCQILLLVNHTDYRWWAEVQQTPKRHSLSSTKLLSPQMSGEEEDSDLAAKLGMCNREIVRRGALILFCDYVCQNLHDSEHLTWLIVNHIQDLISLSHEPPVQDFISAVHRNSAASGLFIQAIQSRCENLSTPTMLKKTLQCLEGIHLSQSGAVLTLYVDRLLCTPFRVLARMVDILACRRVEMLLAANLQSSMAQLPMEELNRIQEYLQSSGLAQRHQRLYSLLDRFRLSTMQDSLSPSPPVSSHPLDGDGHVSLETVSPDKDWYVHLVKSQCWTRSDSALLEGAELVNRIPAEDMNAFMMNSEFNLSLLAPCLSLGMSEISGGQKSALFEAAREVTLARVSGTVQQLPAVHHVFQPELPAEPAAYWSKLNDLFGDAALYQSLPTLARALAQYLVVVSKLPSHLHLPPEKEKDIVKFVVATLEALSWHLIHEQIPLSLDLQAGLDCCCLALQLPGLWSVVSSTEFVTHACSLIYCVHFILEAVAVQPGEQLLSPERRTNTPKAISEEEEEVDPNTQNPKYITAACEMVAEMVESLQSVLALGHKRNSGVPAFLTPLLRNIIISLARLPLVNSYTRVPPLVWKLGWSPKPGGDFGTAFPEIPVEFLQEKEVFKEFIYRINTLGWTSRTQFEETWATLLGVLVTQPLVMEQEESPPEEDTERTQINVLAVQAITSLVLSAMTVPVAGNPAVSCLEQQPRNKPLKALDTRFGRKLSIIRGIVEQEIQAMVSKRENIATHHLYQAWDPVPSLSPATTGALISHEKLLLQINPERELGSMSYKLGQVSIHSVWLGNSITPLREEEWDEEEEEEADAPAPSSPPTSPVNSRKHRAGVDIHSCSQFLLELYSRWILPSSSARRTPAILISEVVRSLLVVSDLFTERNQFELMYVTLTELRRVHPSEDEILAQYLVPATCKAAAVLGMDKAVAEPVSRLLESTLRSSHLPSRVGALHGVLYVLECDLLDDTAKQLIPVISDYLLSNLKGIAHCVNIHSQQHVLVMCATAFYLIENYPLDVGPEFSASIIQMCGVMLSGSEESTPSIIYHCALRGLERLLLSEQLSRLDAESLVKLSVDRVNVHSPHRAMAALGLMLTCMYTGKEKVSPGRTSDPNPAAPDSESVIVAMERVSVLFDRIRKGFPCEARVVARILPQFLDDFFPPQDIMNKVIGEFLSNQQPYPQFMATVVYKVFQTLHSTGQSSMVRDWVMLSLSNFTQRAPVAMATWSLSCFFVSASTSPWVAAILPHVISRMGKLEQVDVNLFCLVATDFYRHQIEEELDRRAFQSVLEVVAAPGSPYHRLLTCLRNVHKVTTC

Consider `Clc1ccc(CCNc2ncnc3ccc(Br)cc23)cc1`, for which, at Huntingtin [1], the IC50 entry is “Not Active”.

With `Clc1ccc2ncnc(NCCc3ccc(Oc4ccccc4)cc3)c2c1`, on Huntingtin [1], the IC50 result is “Not Active”.

In the case of `CN1CCN(c2ncnc3ccc(F)cc23)CC1`, on Huntingtin [1] (read-out: IC50), the IC50 is more than 10 µM.

Turning to `c1ccc2c(N3CCN(Cc4ccc5c(c4)OCO5)CC3)ncnc2c1`, the 50% inhibitory concentration (IC50) on Huntingtin [1] (read-out: IC50) is more than 10 µM.

Take `Brc1ccc2ncnc(N3CCN(Cc4ccc5c(c4)OCO5)CC3)c2c1`: the IC50 entry at Huntingtin [1] is given as “Not Active”.

On to `CN1CCN(c2ncnc3ccccc23)CC1`, for which the IC50 on Huntingtin [1] (read-out: IC50) was more than 10 µM.

As to `CCCNc1ncnc2ccc(Br)cc12`, the IC50 at Huntingtin [1] (read-out: IC50) turned out to be 8.13 µM. Further, the EC50 at Huntingtin [2] is 50 µM.

Consider `Oc1ccc(CCNc2ncnc3ccc(Cl)cc23)cc1`, for which, on Huntingtin [1] (read-out: IC50), the IC50 came out at 0.71 µM.

Take `CCOC(=O)COc1ccc(CCNc2ncnc3ccc(Cl)cc23)cc1`: the IC50 on Huntingtin [1] (read-out: IC50) stood at 4.48 µM.

For the compound `Fc1ccc2ncnc(N3CCN(Cc4ccc5c(c4)OCO5)CC3)c2c1`, the IC50 at Huntingtin [1] (read-out: IC50) is more than 10 µM.

Turning to `Brc1ccc2ncnc(N3CCNCC3)c2c1`, at Huntingtin [1] (read-out: IC50), the IC50 is 2.74 µM.

`Oc1ccc(CCNc2ncnc3ccc(F)cc23)cc1`: the IC50 at Huntingtin [1] (read-out: IC50) was 6.38 µM.

For the compound `Oc1ccc(CCNc2ncnc3ccccc23)cc1`, the IC50 on Huntingtin [1] (read-out: IC50) is more than 15.8 µM.

Take `Clc1ccc(CCNc2ncnc3ccccc23)cc1`: the IC50 on Huntingtin [1] (read-out: IC50) came out at 10.5 µM.

As to `CCN1CCN(c2ncnc3ccc(F)cc23)CC1`, the IC50 at Huntingtin [1] (read-out: IC50) turned out to be 5.26 µM.

As for `Brc1ccc2ncnc(NCc3ccccc3)c2c1`, the IC50 on Huntingtin [1] (read-out: IC50) was found to be 6.13 µM. At Huntingtin [2], the response was half-maximal at 50 µM (EC50).

Consider `CCN1CCN(c2ncnc3ccc(Br)cc23)CC1`, for which the IC50 on Huntingtin [1] (read-out: IC50) came out at 2.21 µM.

Turning to `Clc1ccc2ncnc(NCCc3ccc(OC4CCCC4)cc3)c2c1`, the 50% inhibitory concentration (IC50) result at Huntingtin [1] is given as “Not Active”.

With `CCN1CCN(c2ncnc3ccc(Cl)cc23)CC1`, the half-maximal inhibitory concentration (IC50) at Huntingtin [1] (read-out: IC50) stood at 3.63 µM.

With `Fc1ccc2ncnc(NCCc3ccc(Cl)cc3)c2c1`, the IC50 entry against Huntingtin [1] is listed as “Not Active”.

As to `CN1CCN(c2ncnc3ccc(Cl)cc23)CC1`, at Huntingtin [1] (read-out: IC50), the IC50 is more than 10 µM.

Regarding `Clc1ccc2ncnc(NCCc3ccc(OCc4ccccc4)cc3)c2c1`, the IC50 entry at Huntingtin [1] is “Not Active”.

Consider `Clc1ccc2ncnc(N3CCN(Cc4ccc5c(c4)OCO5)CC3)c2c1`, for which the half-inhibitory concentration (IC50) on Huntingtin [1] (read-out: IC50) amounted to 1.07 µM.

Regarding `Oc1ccc(CCNc2ncnc3ccc(Br)cc23)cc1`, the IC50 at Huntingtin [1] (read-out: IC50) came out at 1.11 µM.

`C=CCNc1ncnc2ccc(Br)cc12`: the IC50 at Huntingtin [1] (read-out: IC50) was 5.36 µM. Further, the EC50 at Huntingtin [2] turned out to be 50 µM.

Regarding `Clc1ccc(CCNc2ncnc3ccc(Cl)cc23)cc1`, the IC50 on Huntingtin [1] (read-out: IC50) was found to be 3.44 µM.

On to `Nc1ccc2ncnc(NCCc3ccc(Oc4ccccc4)cc3)c2c1`, for which, at Huntingtin [1], the half-inhibitory concentration (IC50) result was “Not Active”.

For the compound `CCN1CCN(c2ncnc3ccccc23)CC1`, the IC50 on Huntingtin [1] (read-out: IC50) was more than 10 µM.

Consider `CN1CCN(c2ncnc3ccc(Br)cc23)CC1`, for which the 50% inhibitory concentration (IC50) on Huntingtin [1] (read-out: IC50) is 1.31 µM.

The term IC50 denotes the concentration that inhibits the measured activity by half. The term EC50 denotes the concentration giving half of the maximal effect. A higher EC50 goes with a need for much substance.

Source of the values: ChEMBL document CHEMBL1153324, “Potent inhibitors of Huntingtin protein aggregation in a cell-based assay” (Bioorg Med Chem Lett, 2009).
